This is an account of results in paper PMC2749063 (Current eye research, 2009).

Entries after “also recorded” stand apart in the source; their conditions may differ. Read-outs that look alike come from different tables or passages of the source. Ends that are not written are not given here.

For assay [1], the system named is bacteria. The conditions noted are these: cited from earlier work.
Assay [2] deals with Ad5. Briefly: TOTO-1 assay, Ad5 capsid integrity. The conditions noted are these: 5 hours at 37°C; for TOTO-1 fluorescence / Ad5 capsid integrity (in words): Ad5, peptide 10-500 μg/ml. More on the design: species or system adenovirus.
For assay [3], the system named is Ad3. Description: Direct viral time kill assay, Ad3. Format: cell-based, adenovirus. The following applies: Ad3, 500 μg/ml peptide, 4 hours; ANOVA p = 0.008. The method in brief: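 Ad3 reference strain grown in A549 cells. Peptide stock in sterile water, diluted in tryptone-saline (pH 5.5). Final mix: 500 μg/ml peptide with ~10⁴ PFU/ml virus, or tryptone-saline control, at 37°C. At 1 and 4 h, aliquots diluted in ice-cold medium with 10% FBS, then plated on A549 monolayers (37°C, 5% CO₂). After 8-9 days, gentian violet-stained plaques counted as PFU/ml. Log₁₀ titers by ANOVA/Fisher; 7 repeats.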

In assay [4] the test system is Ad5. Description: Direct viral time kill assay, Ad5. Format: cell-based, adenovirus. The following applies: Ad5, 500 μg/ml peptide; for inhibition of Ad5 vs tryptone-saline control (in words): 4 hours, ANOVA p < 0.001. The method in brief: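 Ad5 clinical isolate grown in A549 cells. Peptide stock in sterile water, diluted in tryptone-saline (pH 5.5); mixed with virus to 500 μg/ml final, ~10⁴ PFU/ml; 37°C water bath. Aliquot at 1 h quenched in ice-cold medium with 10% FBS, diluted, plated on A549 monolayers (37°C, 5% CO₂). Gentian violet stain at 7 days, plaques counted, titer as PFU/ml; 7 repeats; log₁₀ ANOVA, Fisher comparisons.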

Assay [5] has as its system Ad5. Briefly: Increasing Concentration Direct Inhibition Assay, Ad5. Format: cell-based, adenovirus.
The subject of assay [6] is HSV-1. Description: Increasing Concentration Direct Inhibition Assay, HSV-1. Format: cell-based, herpes simplex virus type 1. The method in brief:
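HSV-1 McKrae strain, grown in Vero cells. Virus incubated with test compound at a range of concentrations in tryptone-saline. Titers were determined by plaque assay. Each concentration has its own tryptone-saline control. Log reduction is the mean titer difference between treated virus and that control.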

Assay [7] concerns HSV-1. Briefly: TOTO-1 assay, HSV-1 envelope/capsid integrity. More on the design: species or system herpes simplex virus type 1. The conditions noted are these: 5 hours at 37°C. The method in brief:
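HSV-1 McKrae grown in Vero cells. Test compound (2-500 μg/ml) incubated with or without virus (~5 × 10⁴ PFU/ml), 5 h, 37°C. Mixture added to 120 nM TOTO-1 in tryptone-saline pH 8.0; fluorescence read at 485/20 nm excitation, 516/20 nm emission. Signal = raw minus peptide- and virus-derived fluorescence; adenovirus DNA standards. Run in duplicate; repeated at least twice on different days.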

“IQSPAGQSRCGGFLVREDFVLTAAHCWG (cysteine pairing not given here) [Cathepsin G20-47 peptide, reference compound]”: in assay [1], the “antibacterial activity (in words)” value is on record as “negligible antibacterial activity”. Further, in assay [2], the “TOTO-1 fluorescence / Ad5 capsid integrity (in words)” value is given as “minimal fluorescence; also recorded: no disruptive effect on Ad5 capsid integrity”.
On to “Asn-Gln-------------Gly-Arg-His-Phe-Cys-Gly-Gly-Ala-Leu-Ile-His-Ala-Arg-Phe-Val-Met-Thr-Ala-Ala-Ser-Ser-Phe-Gln [Peptide C]”, for which the “inhibition of Ad3 vs tryptone-saline control (in words)” value in assay [3] is on record as “statistically-significant reduction in viral titers”.
With “Asn-Gln-------------Gly-Arg-His-Phe-Ser-Gly-Gly-Ala-Leu-Ile-His-Ala-Arg-Phe-Val-Met-Thr-Ala-Ala-Ser-Ser-Phe-Gln [Peptide D]”, the “antibacterial activity (in words)” value in assay [1] (ref Previous studies) is “inactive”. Besides, the “inhibition of Ad3 vs tryptone-saline control (in words)” value in assay [3] was “statistically-significant reduction in viral titers”.
In the case of NQGRHFSGGALIHARFVMTAASCFQ [Peptide B], the “inhibition of Ad5 vs tryptone-saline control (in words)” value in assay [4] is recorded as “significantly greater inhibitory activity than the tryptone-saline control”. Moreover, the “inhibition of Ad3 vs tryptone-saline control (in words)” value in assay [3] is given as “statistically-significant reduction in viral titers”.
As to “NQGRHFCGGALIHARFVMTAASCFQ (cysteine pairing not given here) [Peptide A]”, the initial inhibitory concentration in assay [5] (Ad5, 4 hours incubation) is 50 µg/mL; in assay [6] (HSV-1, 4 hours incubation), 50 µg/mL. In addition, the “inhibitory effect (log reduction of viral titers) above 100 μg/ml” value in assay [5] (Ad5, peptide above 100 μg/ml (up to 750 μg/ml), 4 hours incubation) was approximately 2 log reductions; in assay [6] (HSV-1, peptide above 100 μg/ml (up to 750 μg/ml), 4 hours incubation), approximately 2 log reductions. Moreover, in assay [2] (Ad5, peptide 500 μg/ml, 120 nM TOTO-1), the “increase in TOTO-1 fluorescence” value is 65-85%. Moreover, in assay [2], the “TOTO-1 fluorescence / Ad5 capsid integrity (in words)” value is “dose-dependent increase in TOTO-1 fluorescence”. Further, the “inhibition of Ad5 at 1 hour (in words)” value in assay [4] (1 hour incubation, data not shown) was “significantly inhibited”. For the same substance, the “inhibition of Ad5 vs tryptone-saline control (in words)” value in assay [4] is reported as “significantly greater inhibitory activity than the tryptone-saline control”. The “TOTO-1 fluorescence with HSV-1 between 10 and 100 μg/ml (in words)” value in assay [7] (HSV-1, peptide 10 to 100 μg/ml) is reported as “no increase in fluorescence”. For the same substance, the “TOTO-1 fluorescence with HSV-1 from 100 to 500 μg/ml (in words)” value in assay [7] (HSV-1, peptide 100 to 500 μg/ml) is “increasing fluorescence”. Further, the “inhibition of Ad3 vs tryptone-saline control (in words)” value in assay [3] is listed as “statistically-significant reduction in viral titers”.
